Experimental data from ChEMBL document CHEMBL1157620, “1-(Aryl)-6-[alkoxyalkyl]-3-azabicyclo[3.1.0]hexanes and 6-(aryl)-6-[alkoxyalkyl]-3-azabicyclo[3.1.0]hexanes: a new series of potent and selective triple reuptake inhibitors” (J Med Chem, 2010).
Active and inactive are the calls of the source. The rule behind the calls is not given here.

Experiments:
[1] = Bioavailability in rat; format: ADME, organism-based; conditions: in vivo
[2] = Blood clearance in rat; format: ADME, organism-based
[3] = target: T1, Sodium-dependent noradrenaline transporter (Homo sapiens, UniProt P23975); assay: Displacement of [3H]nisoxetine from human recombinant NET expressed in BacMam virus-transduced cells by scintillation proximity assay; format: cell-based
T1 sequence (P23975 whole entry): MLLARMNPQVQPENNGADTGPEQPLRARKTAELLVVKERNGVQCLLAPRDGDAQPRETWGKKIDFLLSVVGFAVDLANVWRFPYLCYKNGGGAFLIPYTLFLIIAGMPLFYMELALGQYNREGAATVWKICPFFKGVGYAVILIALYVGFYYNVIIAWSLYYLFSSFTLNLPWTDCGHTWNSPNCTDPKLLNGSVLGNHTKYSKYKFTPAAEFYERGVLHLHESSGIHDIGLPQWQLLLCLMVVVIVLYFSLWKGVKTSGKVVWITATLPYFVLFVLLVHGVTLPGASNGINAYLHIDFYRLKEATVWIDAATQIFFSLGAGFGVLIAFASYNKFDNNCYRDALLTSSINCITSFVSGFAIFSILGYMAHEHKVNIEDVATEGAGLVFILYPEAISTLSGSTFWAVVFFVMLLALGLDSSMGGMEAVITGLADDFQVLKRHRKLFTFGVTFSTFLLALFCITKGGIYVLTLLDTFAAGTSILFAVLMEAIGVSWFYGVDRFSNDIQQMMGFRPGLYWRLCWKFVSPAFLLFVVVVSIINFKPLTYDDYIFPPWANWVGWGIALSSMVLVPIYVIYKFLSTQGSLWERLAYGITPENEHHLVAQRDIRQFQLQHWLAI
In short: (§1)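 BacMam-transduced membranes in SPA format. SERT: 1 mg/mL beads, 6 μg/mL membranes, 3 nM [3H]citalopram. NET: 2 mg/mL beads, 40 μg/mL membranes, 10 nM [3H]nisoxetine. Incubated overnight at room temperature; pKi from pIC50 by Cheng-Prusoff.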

[4] = target: T2, Sodium-dependent serotonin transporter (Homo sapiens, UniProt P31645); assay: Displacement of [3H]citalopram from human recombinant SERT expressed in BacMam virus-transduced cells by scintillation proximity assay; format: cell-based; in short: as §1
T2 sequence (P31645 whole entry): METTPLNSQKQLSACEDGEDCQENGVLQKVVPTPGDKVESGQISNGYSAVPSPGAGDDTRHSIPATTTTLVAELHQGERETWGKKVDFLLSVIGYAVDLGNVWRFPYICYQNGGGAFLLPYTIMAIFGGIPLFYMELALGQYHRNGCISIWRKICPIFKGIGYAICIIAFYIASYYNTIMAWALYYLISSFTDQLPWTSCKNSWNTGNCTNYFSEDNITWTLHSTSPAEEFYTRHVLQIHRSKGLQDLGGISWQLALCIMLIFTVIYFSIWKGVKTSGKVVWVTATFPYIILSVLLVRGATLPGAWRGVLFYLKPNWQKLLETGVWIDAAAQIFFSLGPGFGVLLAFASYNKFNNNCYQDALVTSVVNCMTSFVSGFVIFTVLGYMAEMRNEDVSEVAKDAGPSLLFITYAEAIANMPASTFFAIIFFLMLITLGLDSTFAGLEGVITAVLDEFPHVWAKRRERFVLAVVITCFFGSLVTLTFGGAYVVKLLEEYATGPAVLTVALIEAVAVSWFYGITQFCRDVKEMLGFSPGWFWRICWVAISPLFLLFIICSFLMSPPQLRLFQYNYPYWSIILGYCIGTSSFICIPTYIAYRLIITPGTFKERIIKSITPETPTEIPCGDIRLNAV

[5] = Volume of distribution in rat; format: ADME, organism-based; conditions: in vivo
[6] = target: T3, Sodium-dependent dopamine transporter (Homo sapiens, UniProt Q01959); assay: Displacement of [3H]WIN-35428 from human recombinant DAT expressed in BacMam virus-transduced cells by scintillation proximity assay; format: cell-based
T3 sequence (Q01959 whole entry): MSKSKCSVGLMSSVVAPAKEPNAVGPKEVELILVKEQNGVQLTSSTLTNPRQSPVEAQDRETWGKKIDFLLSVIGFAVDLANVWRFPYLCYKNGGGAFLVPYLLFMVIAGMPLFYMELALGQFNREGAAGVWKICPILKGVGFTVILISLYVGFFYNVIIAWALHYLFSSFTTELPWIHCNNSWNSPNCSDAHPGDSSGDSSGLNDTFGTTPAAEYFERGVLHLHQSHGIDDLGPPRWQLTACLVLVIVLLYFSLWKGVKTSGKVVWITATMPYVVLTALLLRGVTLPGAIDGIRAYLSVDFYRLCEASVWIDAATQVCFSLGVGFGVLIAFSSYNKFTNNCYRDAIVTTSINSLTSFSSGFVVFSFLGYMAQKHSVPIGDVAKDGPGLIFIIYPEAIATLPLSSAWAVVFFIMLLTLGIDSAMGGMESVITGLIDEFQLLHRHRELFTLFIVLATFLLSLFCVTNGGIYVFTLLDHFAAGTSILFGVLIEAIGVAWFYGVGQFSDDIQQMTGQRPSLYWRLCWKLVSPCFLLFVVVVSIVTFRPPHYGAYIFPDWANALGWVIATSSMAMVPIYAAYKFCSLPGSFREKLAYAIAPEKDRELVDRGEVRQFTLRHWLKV

[7] = Half life in rat; format: ADME, organism-based; conditions: in vivo
Brain = assay: (§2) Fraction unbound in rat brain; format: ADME, tissue-based
Rattus norvegicus [8] = assay: Enhancement of locomotor activity of CD rat at 1 mg/kg, ip; format: functional, organism-based; parameters: dose 1 mg/kg
In short: (§3)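 Male CD rats, 280-310 g, with microdialysis probe in left medial prefrontal cortex, freely moving, locomotion recorded at the same time. Dosed ip at 0.1, 0.3 or 1 mg/kg. Dialysate collected every 20 min after 2 h of perfusion, for 3 h post dose. NA, DA and 5-HT by HPLC with electrochemical detection; two-way repeated-measures ANOVA.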

Homo sapiens = species: Homo sapiens; assay: Selectivity for human recombinant SERT over human recombinant DAT
Rattus norvegicus [9] = assay: Increase in extracellular dopamine level in frontal cortex of free moving CD rat at 1 mg/kg, ip after 3 hrs by microdialysis; format: functional, organism-based; parameters: dose 1 mg/kg; in short: as §3
Mus musculus [10] = assay: Antidepressant-like activity in CD1 mouse assessed as reduction in immobility time at 10 mg/kg, po administered 120 mins before test by forced swimming test; format: functional, organism-based; parameters: dose 10 mg/kg
In short: (§4)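 Naive male CD-1 mice, 25-30 g, dosed orally 120 min before the swim test. Immobility (floating upright, only small movements to keep the head above water) was scored over the last 4 min of a 6 min session by an observer blind to treatment, from video.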

Rattus norvegicus [11] = assay: Increase in extracellular serotonin level in frontal cortex of free moving CD rat at 1 mg/kg, ip after 3 hrs by microdialysis; format: functional, organism-based; parameters: dose 1 mg/kg; in short: as §3
Mus musculus [12] = assay: Potentiation of 5-hydroxytryptophan-induced stereotpic behavior in po dosed CD1 mouse administered 120 mins before 5HTP challenge measured for 30 mins; format: functional, organism-based
In short: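 CD-1 mice dosed orally 120 min before 5-HTP (100 mg/kg ip). Videotaped for 30 min and scored for hyperlocomotion, hind-limb abduction, flat body posture, head twitches/tremor and body tremor.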

Mus musculus [13] = assay: Increase in spontaneous locomotor activity in CD1 mouse at 30 mg/kg, po administered 120 mins before test measured for 30 mins; format: functional, organism-based; parameters: dose 30 mg/kg
In short: (§5)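 CD-1 mice dosed orally at 3, 10 or 30 mg/kg, 120 min before test. Total distance travelled recorded over 30 min in infrared activity boxes.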

Mus musculus [14] = assay: Antidepressant-like activity in CD1 mouse assessed as reduction in immobility time at 3 mg/kg, po administered 120 mins before test by forced swimming test; format: functional, organism-based; parameters: dose 3 mg/kg; in short: as §4
Mus musculus [15] = assay: Increase in spontaneous locomotor activity in CD1 mouse at 10 mg/kg, po administered 120 mins before test measured for 30 mins; format: functional, organism-based; parameters: dose 10 mg/kg; in short: as §5
Rattus norvegicus [16] = assay: Increase in extracellular norepinephrine level in frontal cortex of free moving CD rat at 1 mg/kg, ip after 3 hrs by microdialysis; format: functional, organism-based; parameters: dose 1 mg/kg; in short: as §3
Mus musculus [17] = assay: Increase in spontaneous locomotor activity in CD1 mouse at 3 mg/kg, po administered 120 mins before test measured for 30 mins; format: functional, organism-based; parameters: dose 3 mg/kg; in short: as §5
Mus musculus [18] = assay: Potentiation of 5-hydroxytryptophan-induced stereotpic behavior in CD1 mouse at 10 mg/kg, po administered 120 mins before 5HTP challenge measured for 30 mins; format: functional, organism-based; parameters: dose 10 mg/kg
In short: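 Naive male CD-1 mice (25-30 g) were dosed orally 120 min before an ip injection of 5-HTP (100 mg/kg). Each mouse was then placed alone in a perspex box and videotaped. For the next 30 min, observers scored aimless hyperlocomotor activity, hind-limb abduction, flat body posture, head twitches/tremor and body tremor.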

[19] = target: T2, Sodium-dependent serotonin transporter; assay: Inhibition of [3H]serotonin reuptake at human SERT expressed in LLCPK cells by scintillation proximity assay; format: cell-based
In short: (§6)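 Uptake-SPA on stably transfected LLCPK cells in HEPES buffer, pH 7.4. SERT: 25000 cells/well, 1.5 mg/mL beads, 35 nM [3H]serotonin. NET: 50000 cells/well, 1.5 mg/mL beads, 45 nM [3H]noradrenalin. DAT: 75000 cells/well, 2 mg/mL beads, 75 nM [3H]dopamine. Concentrations are those of the substrate addition. 1 h at room temperature; 4-parameter fit.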

[20] = target: T3, Sodium-dependent dopamine transporter; assay: Inhibition of [3H]dopamine reuptake at human DAT expressed in LLCPK cells by scintillation proximity assay; format: cell-based; in short: as §6
[21] = target: T1, Sodium-dependent noradrenaline transporter; assay: Inhibition of [3H]noradrenalin reuptake at human NET expressed in LLCPK cells by scintillation proximity assay; format: cell-based; in short: as §6
Cytochrome P450 2C9 = Cytochrome P450 2C9 (Homo sapiens, UniProt P11712); assay: Inhibition of human CYP2C9 by fluorescence assay; format: ADME
Cytochrome P450 2C9, sequence (P11712 whole entry): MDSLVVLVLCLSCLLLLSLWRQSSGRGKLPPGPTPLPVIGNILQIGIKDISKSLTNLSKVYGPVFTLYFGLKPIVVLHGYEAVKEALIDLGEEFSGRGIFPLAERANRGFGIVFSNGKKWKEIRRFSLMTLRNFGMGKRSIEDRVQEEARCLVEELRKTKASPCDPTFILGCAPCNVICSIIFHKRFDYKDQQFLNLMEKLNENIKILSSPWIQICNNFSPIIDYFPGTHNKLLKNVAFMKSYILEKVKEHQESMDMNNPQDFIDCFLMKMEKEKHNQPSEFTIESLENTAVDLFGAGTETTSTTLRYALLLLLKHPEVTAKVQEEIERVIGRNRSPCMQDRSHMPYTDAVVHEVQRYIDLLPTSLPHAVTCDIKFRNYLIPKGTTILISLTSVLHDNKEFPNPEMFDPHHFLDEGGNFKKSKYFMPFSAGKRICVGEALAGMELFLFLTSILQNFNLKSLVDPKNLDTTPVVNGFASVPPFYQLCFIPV
In short: (§7)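 Recombinant human P450 bactosomes (0.1 mg/mL) in 50 mM phosphate, pH 7.4. Test compound at 0.1-10 μM, preincubated 10 min at 37 °C with fluorogenic substrate: ethoxyresorufin 0.5 μM (1A2), FCA 50 μM (2C9), BMC 10 μM (2C19), MMC 10 μM (2D6).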

[22] = target: T1, Sodium-dependent noradrenaline transporter; assay: Displacement of [N-methyl-3H]nisoxetine from human recombinant NET expressed in LLCPK cells by liquid scintillation counting; format: cell-based
In short: (§8)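 Filtration binding on stably transfected LLCPK cell membranes, 2 h at room temperature. SERT: 0.25 nM [3H]citalopram, about 2.5 μg protein/well, NSB with 10 μM fluoxetine. NET: 1.5 nM [3H]nisoxetine, 4.8 μg/well, NSB with 10 μM desipramine. DAT: 10 nM [3H]WIN-35,428, 9.6 μg/well, NSB with 10 μM GBR-12909. Filter-bound radioactivity counted; 4-parameter fit, pKi by Cheng-Prusoff.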

Cytochrome P450 3A4 = Cytochrome P450 3A4 (Homo sapiens, UniProt P08684); assay: Inhibition of human CYP3A4 by fluorescence assay
Cytochrome P450 3A4, sequence (P08684 whole entry): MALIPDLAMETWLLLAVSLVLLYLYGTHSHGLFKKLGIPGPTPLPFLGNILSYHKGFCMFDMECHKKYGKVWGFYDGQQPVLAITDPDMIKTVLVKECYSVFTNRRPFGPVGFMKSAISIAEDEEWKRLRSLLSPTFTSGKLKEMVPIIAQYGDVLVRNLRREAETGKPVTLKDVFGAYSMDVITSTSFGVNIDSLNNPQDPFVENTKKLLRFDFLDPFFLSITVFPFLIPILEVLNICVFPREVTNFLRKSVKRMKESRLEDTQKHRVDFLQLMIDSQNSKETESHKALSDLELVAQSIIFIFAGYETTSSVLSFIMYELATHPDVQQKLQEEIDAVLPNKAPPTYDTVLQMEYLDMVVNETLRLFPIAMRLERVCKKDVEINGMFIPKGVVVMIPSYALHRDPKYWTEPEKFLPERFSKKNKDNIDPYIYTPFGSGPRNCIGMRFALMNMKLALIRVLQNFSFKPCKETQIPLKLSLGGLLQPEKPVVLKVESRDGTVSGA

Cytochrome P450 2C19 = Cytochrome P450 2C19 (Homo sapiens, UniProt P33261); assay: Inhibition of human CYP2C19 by fluorescence assay; format: ADME; in short: as §7
Cytochrome P450 2C19, sequence (P33261 whole entry): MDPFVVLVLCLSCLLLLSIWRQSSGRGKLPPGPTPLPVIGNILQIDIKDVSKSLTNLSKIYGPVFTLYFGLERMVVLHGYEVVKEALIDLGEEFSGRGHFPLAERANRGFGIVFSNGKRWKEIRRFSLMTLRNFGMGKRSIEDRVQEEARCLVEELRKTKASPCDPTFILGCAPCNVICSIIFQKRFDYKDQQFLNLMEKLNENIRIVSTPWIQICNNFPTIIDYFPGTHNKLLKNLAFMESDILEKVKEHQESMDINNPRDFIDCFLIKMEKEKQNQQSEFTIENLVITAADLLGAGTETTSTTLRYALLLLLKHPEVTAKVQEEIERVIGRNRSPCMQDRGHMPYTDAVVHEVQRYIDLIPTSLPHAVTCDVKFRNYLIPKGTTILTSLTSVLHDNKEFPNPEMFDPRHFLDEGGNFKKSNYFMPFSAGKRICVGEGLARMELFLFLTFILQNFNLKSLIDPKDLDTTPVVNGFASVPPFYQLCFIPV

[23] = target: Sodium-dependent serotonin transporter (Rattus norvegicus, UniProt P31652); assay: Displacement of [3H]citalopram from rat cortex SERT by filtration binding assay
Sodium-dependent serotonin transporter (Rattus norvegicus, UniProt P31652), sequence (P31652 whole entry): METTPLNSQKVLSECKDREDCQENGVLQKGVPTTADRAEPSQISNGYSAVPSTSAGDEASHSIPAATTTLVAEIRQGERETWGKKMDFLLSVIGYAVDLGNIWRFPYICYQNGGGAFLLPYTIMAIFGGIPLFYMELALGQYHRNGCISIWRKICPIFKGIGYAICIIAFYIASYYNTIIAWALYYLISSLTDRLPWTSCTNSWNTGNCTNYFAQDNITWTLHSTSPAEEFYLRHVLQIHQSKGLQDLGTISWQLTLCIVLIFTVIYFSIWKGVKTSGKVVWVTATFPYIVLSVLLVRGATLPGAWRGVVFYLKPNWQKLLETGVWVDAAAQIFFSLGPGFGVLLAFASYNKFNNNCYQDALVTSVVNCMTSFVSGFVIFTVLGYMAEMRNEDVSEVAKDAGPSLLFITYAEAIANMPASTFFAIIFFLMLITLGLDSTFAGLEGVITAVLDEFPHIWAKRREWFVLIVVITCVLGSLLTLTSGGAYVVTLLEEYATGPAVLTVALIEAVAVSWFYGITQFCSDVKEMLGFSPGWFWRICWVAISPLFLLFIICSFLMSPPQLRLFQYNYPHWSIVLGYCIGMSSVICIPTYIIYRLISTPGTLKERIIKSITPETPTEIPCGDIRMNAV
In short: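 Native brain tissue filtration binding, run as for the recombinant transporters. SERT on rat or mouse cortex (20 and 7 μg protein/well respectively). NET on rat hippocampus (40 μg/well). DAT on rat striatum (20 μg/well).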

Cytochrome P450 1A2 = target: T4, Cytochrome P450 1A2 (Homo sapiens, UniProt P05177); assay: Inhibition of human CYP1A2 by fluorescence assay; format: ADME; in short: as §7
T4 sequence (P05177 whole entry): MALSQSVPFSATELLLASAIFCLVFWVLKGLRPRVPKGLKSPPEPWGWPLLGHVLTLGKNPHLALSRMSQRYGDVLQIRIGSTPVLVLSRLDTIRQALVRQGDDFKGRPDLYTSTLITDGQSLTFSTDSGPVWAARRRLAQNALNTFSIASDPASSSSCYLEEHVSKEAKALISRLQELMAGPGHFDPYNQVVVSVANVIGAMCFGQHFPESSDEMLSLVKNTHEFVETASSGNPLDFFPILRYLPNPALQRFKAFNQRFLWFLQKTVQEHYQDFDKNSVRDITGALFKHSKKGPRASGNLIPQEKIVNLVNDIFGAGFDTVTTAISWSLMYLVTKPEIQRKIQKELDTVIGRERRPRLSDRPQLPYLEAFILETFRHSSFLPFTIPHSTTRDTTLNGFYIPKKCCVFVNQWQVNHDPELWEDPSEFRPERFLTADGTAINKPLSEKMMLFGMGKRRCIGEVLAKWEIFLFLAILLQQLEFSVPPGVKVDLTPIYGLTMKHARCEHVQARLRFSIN

Liver microsomes [24] = assay: Intrinsic clearance in rat liver microsomes assessed per gram of protein at 0.5 uM after 30 mins by HPLC-MS/MS analysis; format: ADME, Microsome; conditions: microsomes, 0.5 h, 0.5 µM
In short: (§9)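 Compound at 0.5 μM with rat or human liver microsomes (0.5 mg protein/mL), 50 mM phosphate, pH 7.4, 37 °C, started with NADPH. Sampled at 0-30 min, acetonitrile quench, HPLC-MS/MS. CLi from first-order elimination constant, scaled assuming 52.5 mg microsomal protein/g.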

Liver microsomes [25] = assay: Intrinsic clearance in human liver microsomes assessed per gram of protein at 0.5 uM after 30 mins by HPLC-MS/MS analysis; format: ADME, Microsome; conditions: microsomes, 0.5 h, 0.5 µM; in short: as §9
[26] = target: T3, Sodium-dependent dopamine transporter; assay: Displacement of [N-methyl-3H]WIN-35428 from human recombinant DAT expressed in LLCPK cells by liquid scintillation counting; format: cell-based; in short: as §8
[27] = target: T2, Sodium-dependent serotonin transporter; assay: Displacement of [3H]citalopram from human recombinant SERT expressed in LLCPK cells by liquid scintillation counting; format: cell-based; in short: as §8
Cytochrome P450 2D6 = Cytochrome P450 2D6 (Homo sapiens, UniProt P10635); assay: Inhibition of human […] by fluorescence assay; format: ADME; in short: as §7
Cytochrome P450 2D6, sequence (P10635 whole entry): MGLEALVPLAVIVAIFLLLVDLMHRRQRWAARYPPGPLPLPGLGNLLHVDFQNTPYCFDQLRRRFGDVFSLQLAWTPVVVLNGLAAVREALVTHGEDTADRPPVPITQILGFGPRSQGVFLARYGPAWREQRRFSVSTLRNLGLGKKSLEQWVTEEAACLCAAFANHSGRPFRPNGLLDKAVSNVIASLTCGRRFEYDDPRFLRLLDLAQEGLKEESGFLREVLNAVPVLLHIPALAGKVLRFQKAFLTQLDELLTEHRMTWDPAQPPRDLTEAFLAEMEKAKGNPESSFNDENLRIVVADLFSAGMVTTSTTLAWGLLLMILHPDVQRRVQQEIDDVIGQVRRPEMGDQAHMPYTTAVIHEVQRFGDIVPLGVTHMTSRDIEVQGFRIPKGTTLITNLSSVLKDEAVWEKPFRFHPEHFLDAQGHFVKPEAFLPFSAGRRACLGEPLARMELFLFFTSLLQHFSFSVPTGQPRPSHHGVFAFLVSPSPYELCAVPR

[28] = Ratio of drug level in brain to blood in rat; format: ADME, tissue-based; conditions: read-out: BBR
[29] = as §2; format: ADME, tissue-based; conditions: brain

FC(F)(F)COC[C@H]1[C@@H]2CNC[C@@]21c1ccc(Cl)c(Cl)c1
bioavailability [1]: 41%
clearance [2]: 42 mL/min/kg
Ki [3]: 347 nM
Ki [4]: 56.2 nM
Vd [5]: 3.2 L/kg
Ki [6]: 631 nM
half-life [7]: 1.4 h
Fu (Brain): 0.6%

CCOC[C@H]1[C@@H]2CNC[C@@]21c1ccc(Cl)c(Cl)c1
Activity (Rattus norvegicus [8]): Active
Selectivity ratio (Homo sapiens): 50
Activity (Rattus norvegicus [9]): Active
Activity (Mus musculus [10]): Active
Activity (Rattus norvegicus [11]): Active
Activity (Mus musculus [12]): Dose-dependent effect
Activity (Mus musculus [13]): inactive
Activity (Mus musculus [14]): Active
Activity (Mus musculus [15]): Active
Activity (Rattus norvegicus [16]): Active
Activity (Mus musculus [17]): inactive

CN(C)CCCC1(c2ccc(F)cc2)OCc2cc(C#N)ccc21 (configuration not stated)
Activity (Mus musculus [18]): Active

COCC[C@H]1[C@]2(C)CNC[C@]12c1ccc(Cl)c(Cl)c1 (relative stereo)
IC50 [19]: 1.58 nM
IC50 [20]: 15.8 nM
Ki [3]: 1 nM
Ki [4]: 0.251 nM
Ki [6]: 50.1 nM
IC50 [21]: 0.398 nM

COC[C@H]1[C@@H]2CNC[C@@]21c1ccc(Cl)c(Cl)c1 (relative stereo)
IC50 (Cytochrome P450 2C9): > 6000 nM
Ki [22]: 4.57 nM
bioavailability [1]: 94%
IC50 (Cytochrome P450 3A4): > 6000 nM
IC50 (Cytochrome P450 2C19): > 6000 nM
clearance [2]: 16 mL/min/kg
Ki [23]: 1.78 nM
Ki [3]: 1.74 nM
Ki [4]: 0.759 nM
Vd [5]: 2.9 L/kg
Ki [6]: 56.2 nM
IC50 (Cytochrome P450 1A2): > 6000 nM
CL (Liver microsomes [24]): 3.8 mL/min/g
CL (Liver microsomes [25]): < 0.5 mL/min/g
Ki [26]: 85.1 nM
Ki [27]: 0.741 nM
IC50 (Cytochrome P450 2D6): > 6000 nM
half-life [7]: 2.4 h
Kp [28]: 4
fraction unbound [29]: 0.027

Cc1csc(C[C@H]2[C@@H]3CNC[C@@]32c2ccc(Cl)c(Cl)c2)n1 (relative stereo)
IC50 [19]: 1 nM
IC50 [20]: 20 nM
Ki [3]: 0.126 nM
Ki [4]: 0.0794 nM
Ki [6]: 20 nM
IC50 [21]: 0.251 nM
